Experimental data taken from ChEMBL document CHEMBL1149291, “Discovery of N-(2-chloro-6-methyl- phenyl)-2-(6-(4-(2-hydroxyethyl)- piperazin-1-yl)-2-methylpyrimidin-4-ylamino)thiazole-5-carboxamide (BMS-354825), a dual Src/Abl kinase inhibitor with potent antitumor activity in preclinical assays” (J Med Chem, 2004).

What was measured:
K562 = assay: Antiproliferative activity against human K562 cells after 72 hrs; type: functional, cell-based; conditions: K562, 72 h
[1] = AUC (0-4 hrs) in BALB/c mouse at 50 mg/kg, po after 4 hrs; type: ADME, organism-based; set-up: time < 4 hr, dose 50 mg/kg, route oral; conditions: plasma
Procedure, shortened: (§1)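 Mouse 4 h oral exposure screen: oral dose of 50 mg/kg given as a solution in 1:1 propylene glycol:water. Plasma drug levels followed over 4 h, giving AUC(0-4h), peak concentration (Cmax) and the concentration at 4 h.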

[2] = Cmax in BALB/c mouse at 50 mg/kg, po after 4 hrs; type: ADME, organism-based; set-up: dose 50 mg/kg, route oral; conditions: in vivo; procedure, shortened: as §1
[3] = Plasma concentration in BALB/c mouse at 50 mg/kg, po after 4 hrs; type: ADME, organism-based; set-up: dose 50 mg/kg, route oral; procedure, shortened: as §1
PC-3 = assay: cells; conditions: Homo sapiens, PC-3, 72 h
MDA-MB-231 = assay: cells; conditions: Homo sapiens, MDA-MB-231, 72 h
WiDr = assay: cells; conditions: Homo sapiens, 72 h
[4] = (§2) Protein binding in human serum at 10 uM; type: ADME, cell-free; conditions: read-out: PPB (converted)
Procedure, shortened: (§3)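 Binding to human serum proteins measured at a compound concentration of 10 μM.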

[5] = Cmax in Sprague-Dawley rat at 10 mg/kg, iv; type: ADME, organism-based; set-up: dose 10 mg/kg, route intravenous; conditions: in vivo
Procedure, shortened: (§4)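 Sprague–Dawley rats each given 10 mg/kg of compound, either intravenously or orally, in separate arms. Pharmacokinetic parameters were reported for each route as means with a variability term in parentheses. These were Cmax, Tmax, AUCtot, t1/2, MRT, and, for the iv dose, Cl and Vss. Oral bioavailability (Fpo) was reported for the oral arm.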

[6] = AUC (total) in Sprague-Dawley rat at 10 mg/kg, iv; type: ADME, organism-based; set-up: dose 10 mg/kg, route intravenous; conditions: plasma
Procedure, shortened: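 Sprague–Dawley rats; single 10 mg/kg intravenous dose as a solution in citric acid buffer at pH 4.6. Total plasma AUC (μM·h) taken from the pharmacokinetic profile alongside Cmax, t1/2, MRT, clearance and Vss.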

[7] = Mean residence time in Sprague-Dawley rat at 10 mg/kg, iv; type: ADME, organism-based; set-up: dose 10 mg/kg, route intravenous; conditions: in vivo
Procedure, shortened: (§5)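 Sprague-Dawley rats dosed at 10 mg/kg, either iv or orally, with drug as a solution in citric acid buffer pH 4.6. Parameters derived from plasma levels: Cmax, Tmax, AUCtot, t1/2, MRT, clearance, Vss, and oral bioavailability.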

[8] = Volume of distribution in Sprague-Dawley rat at 10 mg/kg, iv; type: ADME, organism-based; set-up: dose 10 mg/kg, route intravenous; conditions: in vivo, read-out: Vss; procedure, shortened: as §5
[9] = Cmax in Sprague-Dawley rat at 10 mg/kg, po; type: ADME, organism-based; set-up: dose 10 mg/kg, route oral; conditions: in vivo; procedure, shortened: as §4
[10] = Tmax in Sprague-Dawley rat at 10 mg/kg, po; type: ADME, organism-based; set-up: dose 10 mg/kg, route oral; conditions: in vivo; procedure, shortened: as §5
[11] = AUC (total) in Sprague-Dawley rat at 10 mg/kg, po; type: ADME, organism-based; set-up: dose 10 mg/kg, route oral; conditions: plasma
Procedure, shortened: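 Sprague–Dawley rats; single 10 mg/kg oral dose given as a solution. Total plasma AUC (μM·h) taken from the pharmacokinetic profile alongside Cmax, Tmax, t1/2 and MRT.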

[12] = Mean residence time in Sprague-Dawley rat at 10 mg/kg, po; type: ADME, organism-based; set-up: dose 10 mg/kg, route oral; conditions: in vivo; procedure, shortened: as §5
Rattus norvegicus [13] = assay: Clearance in Sprague-Dawley rat at 10 mg/kg, iv; type: ADME, organism-based; set-up: dose 10 mg/kg, route intravenous; conditions: in vivo; procedure, shortened: as §5
Rattus norvegicus [14] = assay: Oral bioavailability in Sprague-Dawley rat at 10 mg/kg, po; type: ADME, organism-based; conditions: in vivo; procedure, shortened: as §4
Mus musculus = species on record: Mus musculus; assay: Toxicity in nude mouse; type: organism-based; conditions: in vivo
Procedure, shortened: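 K562 cells implanted subcutaneously in nude mice and staged to about 300 mg tumors. Oral dosing once daily at 5 or 50 mg/kg on a 5 day on/2 day off schedule for two cycles. Toxicity scored as animal deaths or lack of weight gain.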

Serum = assay: as §2; type: ADME, cell-free; conditions: 10 µM; procedure, shortened: as §3

IC50 (K562) [nM]	AUC(0-t) at 4 h [1] [µM·h]	Cmax [2] [nM]	concentration at 4 h [3] [nM]	IC50 (PC-3) [nM]	IC50 (MDA-MB-231) [nM]	IC50 (WiDr) [nM]	fraction unbound at 10 µM [4]	Compound	Cmax [5] [nM]	AUC [6] [µM·h]	MRT [7] [h]	Vd [8] [L/kg]	Cmax [9] [nM]	Tmax [10] [h]	AUC [11] [µM·h]	MRT [12] [h]	clearance (Rattus norvegicus [13]) [mL/min/kg]	F (Rattus norvegicus [14]) [%]	Activity (Mus musculus)	PPB (Serum) [%]
< 2	11	3100	3100	14	23	27	0.08	Cc1nc(NCCCN2CCOCC2)cc(Nc2ncc(C(=O)Nc3c(C)cccc3Cl)s2)n1	–	–	–	–	–	–	–	–	–	–	–	–
< 1	3.1	2200	280	25	47	180	–	Cc1nc(NCCN2CCOCC2)cc(Nc2ncc(C(=O)Nc3c(C)cccc3Cl)s2)n1	–	–	–	–	–	–	–	–	–	–	–	–
1.6	–	–	–	67	–	–	–	Cc1cc(Nc2ncc(C(=O)Nc3c(C)cccc3Cl)s2)nc(C)n1	–	–	–	–	–	–	–	–	–	–	–	–
< 3	7.2	7000	300	13	3.1	7.9	0.08	Cc1cccc(Cl)c1NC(=O)c1cnc(Nc2cccc(NCCO)n2)s1	–	–	–	–	–	–	–	–	–	–	–	–
< 4	1.5	800	170	27	140	210	–	Cc1nc(NCCO)cc(Nc2ncc(C(=O)Nc3c(C)cccc3Cl)s2)n1	–	–	–	–	–	–	–	–	–	–	–	–

Further lines, the compound ahead of its results:

Compound	IC50 (K562) [nM]	AUC(0-t) at 4 h [1] [µM·h]	Cmax [2] [nM]	concentration at 4 h [3] [nM]	IC50 (PC-3) [nM]	IC50 (MDA-MB-231) [nM]	IC50 (WiDr) [nM]	fraction unbound at 10 µM [4]	Cmax [5] [nM]	AUC [6] [µM·h]	MRT [7] [h]	Vd [8] [L/kg]	Cmax [9] [nM]	Tmax [10] [h]	AUC [11] [µM·h]	MRT [12] [h]	clearance (Rattus norvegicus [13]) [mL/min/kg]	F (Rattus norvegicus [14]) [%]	Activity (Mus musculus)	PPB (Serum) [%]
Cc1cccc(Cl)c1NC(=O)c1cnc(Nc2cc(NCCN3CCOCC3)ncn2)s1	< 2	17	9600	1900	82	170	270	–	–	–	–	–	–	–	–	–	–	–	–	–
Cc1cccc(Cl)c1NC(=O)c1cnc(Nc2cc(N3CCOCC3)ncn2)s1	< 3	1.7	960	220	24	45	270	–	–	–	–	–	–	–	–	–	–	–	–	–
Cc1nc(Nc2ncc(C(=O)Nc3c(C)cccc3Cl)s2)cc(N2CCC(CO)CC2)n1	< 1	3.5	2500	180	11	9	41	–	–	–	–	–	–	–	–	–	–	–	–	–
Cc1nc(Nc2ncc(C(=O)Nc3c(C)cccc3Cl)s2)cc(N2CCOCC2)n1	< 3	0.16	67	37	3.6	16	27	–	–	–	–	–	–	–	–	–	–	–	–	–
Cc1cccc(Cl)c1NC(=O)c1cnc(Nc2cccc(NCCCN3CCOCC3)n2)s1	< 2	13	8600	1100	10	34	32	–	–	–	–	–	–	–	–	–	–	–	–	–
Cc1cccc(Cl)c1NC(=O)c1cnc(Nc2cccc(NCCCn3ccnc3)n2)s1	< 3	0.16	88	33	2.8	< 3	4.1	0.01	–	–	–	–	–	–	–	–	–	–	–	–
Cc1nc(Nc2ncc(C(=O)Nc3c(C)cccc3Cl)s2)cc(N2CCN(CCO)CC2)n1.O [DASATINIB]	< 1	4.8	2700	700	9.4	12	52	–	13200	13.9	4.1	6.3	500	2.2	3.8	6.7	26.4	27	Non-toxic	91
